From the M2OR odorant receptor database

Assays:
Conditions in all cases: stereoisomer not certain
[1] = target: OR6X1 (Homo sapiens) (UniProt Q8NH79)
In short: (§1)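 Each entry records the cell line, G-protein, co-transfected protein and tags used. Methods varied with the source, often transient luciferase assays in mammalian cell lines. A receptor–molecule pair is called responsive (active) if the original authors judged its signal statistically different from baseline and non-responsive (inactive) otherwise.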

[2] = target: OR6Y1 (Homo sapiens) (UniProt Q8NGX8)
Chain of OR6Y1 (Homo sapiens) (Q8NGX8 whole entry): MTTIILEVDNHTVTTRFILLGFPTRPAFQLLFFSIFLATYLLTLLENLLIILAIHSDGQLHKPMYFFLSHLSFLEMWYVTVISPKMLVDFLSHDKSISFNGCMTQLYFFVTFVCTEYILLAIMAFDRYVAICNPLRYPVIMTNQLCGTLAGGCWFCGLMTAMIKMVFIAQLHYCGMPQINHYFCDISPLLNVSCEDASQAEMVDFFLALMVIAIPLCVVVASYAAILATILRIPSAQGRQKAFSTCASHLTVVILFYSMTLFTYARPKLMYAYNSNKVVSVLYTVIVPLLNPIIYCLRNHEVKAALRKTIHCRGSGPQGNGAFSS
In short: as §1

[3] = target: OR7A10 (Homo sapiens) (UniProt O76100)
Chain of OR7A10 (Homo sapiens) (O76100 whole entry): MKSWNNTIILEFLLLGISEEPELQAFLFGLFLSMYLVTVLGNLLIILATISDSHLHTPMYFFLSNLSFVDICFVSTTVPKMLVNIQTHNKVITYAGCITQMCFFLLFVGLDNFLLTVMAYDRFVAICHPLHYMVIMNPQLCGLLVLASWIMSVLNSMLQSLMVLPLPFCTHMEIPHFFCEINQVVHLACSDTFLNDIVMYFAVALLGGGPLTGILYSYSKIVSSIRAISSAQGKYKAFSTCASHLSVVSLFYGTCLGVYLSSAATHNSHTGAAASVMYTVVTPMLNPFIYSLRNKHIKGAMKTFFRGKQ
In short: as §1

[4] = target: OR7A17 (Homo sapiens) (UniProt O14581)
Chain of OR7A17 (Homo sapiens) (O14581 whole entry): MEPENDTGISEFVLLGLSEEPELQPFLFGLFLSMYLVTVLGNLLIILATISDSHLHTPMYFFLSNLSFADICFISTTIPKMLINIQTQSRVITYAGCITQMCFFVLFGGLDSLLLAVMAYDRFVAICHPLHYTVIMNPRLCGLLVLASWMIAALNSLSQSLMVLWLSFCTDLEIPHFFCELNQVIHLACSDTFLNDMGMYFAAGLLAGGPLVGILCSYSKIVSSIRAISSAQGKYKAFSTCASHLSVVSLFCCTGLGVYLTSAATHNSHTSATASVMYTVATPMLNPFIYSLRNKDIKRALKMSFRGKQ
In short: as §1

[5] = target: OR7A5 (Homo sapiens) (UniProt Q15622)
Chain of OR7A5 (Homo sapiens) (Q15622 whole entry): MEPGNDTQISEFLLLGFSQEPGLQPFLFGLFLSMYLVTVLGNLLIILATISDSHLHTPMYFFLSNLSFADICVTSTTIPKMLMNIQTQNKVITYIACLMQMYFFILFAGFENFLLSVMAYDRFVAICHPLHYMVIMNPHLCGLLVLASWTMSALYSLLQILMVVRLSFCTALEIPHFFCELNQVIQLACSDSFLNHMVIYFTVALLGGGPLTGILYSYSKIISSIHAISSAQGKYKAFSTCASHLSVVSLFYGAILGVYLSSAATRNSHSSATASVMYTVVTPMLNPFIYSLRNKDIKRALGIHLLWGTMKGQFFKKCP
In short: as §1

[6] = target: OR7C1 (Homo sapiens) (UniProt O76099)
Chain of OR7C1 (Homo sapiens) (O76099 whole entry): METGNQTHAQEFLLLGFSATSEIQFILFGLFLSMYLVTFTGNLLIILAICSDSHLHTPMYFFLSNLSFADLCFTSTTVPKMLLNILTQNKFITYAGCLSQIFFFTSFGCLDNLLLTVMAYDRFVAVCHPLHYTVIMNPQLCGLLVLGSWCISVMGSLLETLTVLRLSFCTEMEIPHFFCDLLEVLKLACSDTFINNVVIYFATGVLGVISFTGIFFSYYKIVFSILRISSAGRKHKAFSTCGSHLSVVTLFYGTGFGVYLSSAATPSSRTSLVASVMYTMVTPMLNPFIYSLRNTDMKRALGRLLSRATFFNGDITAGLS
In short: as §1

[7] = target: OR7C2 (Homo sapiens) (UniProt O60412)
Chain of OR7C2 (Homo sapiens) (O60412 whole entry): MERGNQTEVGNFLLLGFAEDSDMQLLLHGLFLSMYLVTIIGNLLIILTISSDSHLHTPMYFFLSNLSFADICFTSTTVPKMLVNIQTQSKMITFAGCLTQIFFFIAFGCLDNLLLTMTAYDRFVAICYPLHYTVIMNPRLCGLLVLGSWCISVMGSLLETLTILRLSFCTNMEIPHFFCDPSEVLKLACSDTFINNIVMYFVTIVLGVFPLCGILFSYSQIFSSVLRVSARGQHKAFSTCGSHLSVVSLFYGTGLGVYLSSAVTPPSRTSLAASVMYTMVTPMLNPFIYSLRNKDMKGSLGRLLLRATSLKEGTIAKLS
In short: as §1

[8] = target: OR7D2 (Homo sapiens) (UniProt Q96RA2)
Chain of OR7D2 (Homo sapiens) (Q96RA2 whole entry): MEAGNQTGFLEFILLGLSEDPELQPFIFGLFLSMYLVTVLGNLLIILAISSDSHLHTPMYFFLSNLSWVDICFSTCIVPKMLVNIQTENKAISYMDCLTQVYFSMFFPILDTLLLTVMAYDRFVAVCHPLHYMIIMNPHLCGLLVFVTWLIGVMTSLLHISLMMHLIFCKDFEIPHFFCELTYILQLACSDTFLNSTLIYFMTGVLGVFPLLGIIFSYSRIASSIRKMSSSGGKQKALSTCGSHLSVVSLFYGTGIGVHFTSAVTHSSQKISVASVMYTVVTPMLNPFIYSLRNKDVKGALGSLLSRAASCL
In short: as §1

[9] = system: OR7A5 M81I
Chain of OR7A5 M81I (as listed by the source, stated change not applied): as the sequence (Q15622 whole entry) above, with M81I counted along it
In short: as §1

[10] = system: OR7C1 V126I E171K
In short: as §1

Measured: odorant receptor agonist call

Chain of OR6X1 (Homo sapiens) (Q8NH79 whole entry): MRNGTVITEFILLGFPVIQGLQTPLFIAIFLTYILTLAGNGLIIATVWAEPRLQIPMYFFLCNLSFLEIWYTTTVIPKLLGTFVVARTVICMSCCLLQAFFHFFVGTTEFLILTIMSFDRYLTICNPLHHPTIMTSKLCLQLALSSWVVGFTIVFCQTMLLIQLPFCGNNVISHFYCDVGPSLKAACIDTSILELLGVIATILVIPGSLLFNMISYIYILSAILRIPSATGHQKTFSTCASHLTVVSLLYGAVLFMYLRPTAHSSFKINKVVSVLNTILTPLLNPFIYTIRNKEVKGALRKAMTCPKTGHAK

Cc1c([N+](=O)[O-])c(C)c([N+](=O)[O-])c(C(C)(C)C)c1[N+](=O)[O-]
not listed: [9] | [10]
inactive: all other assays above

C=CCOC(=O)Cc1ccccc1
inactive: all assays above
